Reference: ChEMBL document CHEMBL4130552, “Design, synthesis and biological evaluation of novel benzimidazole amidines as potent multi-target inhibitors for the treatment of non-small cell lung cancer” (Eur J Med Chem, 2018)

The compounds below were run on CFPAC-1 (assay: Antiproliferative activity against human CFPAC-1 cells after 72 hrs by MTT assay). Conditions: CFPAC-1, 72 h.
Format: functional, cell-based
Method in brief: (§1)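 Cells seeded at 5000/well on day 0 in medium with 10% FBS, 2 mM L-glutamine, penicillin/streptomycin, 37 °C, 5% CO2. Compounds added at five 10-fold dilutions with DMSO ≤0.1%, then 72 h exposure. MTT absorbance converted to percentage growth versus untreated wells. IC50 by linear regression between bracketing concentrations. Quadruplicate points, three independent experiments.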

| SMILES | IC50 [nM] |
| --- | --- |
| CC(C)NC(=N)c1ccc2[nH]c(-c3ccc(OCc4cn(-c5ccc(I)cc5)nn4)cc3)nc2c1 | 5130 |
| Clc1ccc(-n2cc(COc3ccc(-c4nc5ccccc5[nH]4)cc3)nn2)cc1 | > 100000 |
| Fc1ccc(-n2cc(COc3ccc(-c4nc5cc(C6=NCCN6)ccc5[nH]4)cc3)nn2)cc1 | > 100000 |
| CC(C)NC(=N)c1ccc2[nH]c(-c3ccc(OCc4cn(-c5ccc(F)cc5)nn4)cc3)nc2c1 | 710 |
| CC(C)NC(=N)c1ccc2[nH]c(-c3cn(-c4ccc(Cl)cc4)nn3)nc2c1 | 16000 |
| CC(C)NC(=N)c1ccc2[nH]c(-c3ccc(OCc4cn(Cc5ccc(Cl)cc5)nn4)cc3)nc2c1 | > 100000 |
| Ic1ccc(-n2cc(COc3ccc(-c4nc5cc(C6=NCCN6)ccc5[nH]4)cc3)nn2)cc1 | 860 |

What follows are compounds tested on SW-620 (assay: Antiproliferative activity against human SW620 cells after 72 hrs by MTT assay). Conditions: SW-620, 72 h.
Format: functional, cell-based
Method in brief: as §1

| SMILES | IC50 [nM] |
| --- | --- |
| CC(C)NC(=N)c1ccc2[nH]c(-c3ccc(OCc4cn(-c5ccc(I)cc5)nn4)cc3)nc2c1 | 690 |
| Clc1ccc(-n2cc(COc3ccc(-c4nc5ccccc5[nH]4)cc3)nn2)cc1 | 99300 |
| Fc1ccc(-n2cc(COc3ccc(-c4nc5cc(C6=NCCN6)ccc5[nH]4)cc3)nn2)cc1 | 2310 |
| CC(C)NC(=N)c1ccc2[nH]c(-c3ccc(OCc4cn(Cc5ccc(Cl)cc5)nn4)cc3)nc2c1 | 36500 |

The remaining compounds from weak to strong by IC50, led by results:

| IC50 [nM] | SMILES |
| --- | --- |
| 37800 | CC(C)NC(=N)c1ccc2[nH]c(-c3ccc(OCc4cn(-c5ccc(F)cc5)nn4)cc3)nc2c1 |
| 32500 | CC(C)NC(=N)c1ccc2[nH]c(-c3cn(-c4ccc(Cl)cc4)nn3)nc2c1 |
| 370 | Ic1ccc(-n2cc(COc3ccc(-c4nc5cc(C6=NCCN6)ccc5[nH]4)cc3)nn2)cc1 |

The compounds below were run on A549 (assay: Antiproliferative activity against human A549 cells after 72 hrs by MTT assay). Conditions: A549, 72 h.
Format: functional, cell-based
Method in brief: as §1

| SMILES | IC50 [nM] |
| --- | --- |
| CC(C)NC(=N)c1ccc2[nH]c(-c3ccc(OCc4cn(-c5ccc(I)cc5)nn4)cc3)nc2c1 | 80 |
| Clc1ccc(-n2cc(COc3ccc(-c4nc5ccccc5[nH]4)cc3)nn2)cc1 | 7960 |
| Fc1ccc(-n2cc(COc3ccc(-c4nc5cc(C6=NCCN6)ccc5[nH]4)cc3)nn2)cc1 | > 100000 |
| CC(C)NC(=N)c1ccc2[nH]c(-c3ccc(OCc4cn(Cc5ccc(Cl)cc5)nn4)cc3)nc2c1 | 4980 |

Now from value to compound:

| IC50 [nM] | SMILES |
| --- | --- |
| 8370 | CC(C)NC(=N)c1ccc2[nH]c(-c3ccc(OCc4cn(-c5ccc(F)cc5)nn4)cc3)nc2c1 |
| 27100 | CC(C)NC(=N)c1ccc2[nH]c(-c3cn(-c4ccc(Cl)cc4)nn3)nc2c1 |
| > 100000 | Ic1ccc(-n2cc(COc3ccc(-c4nc5cc(C6=NCCN6)ccc5[nH]4)cc3)nn2)cc1 |

These compounds were tested on WI-38 (assay: Antiproliferative activity against human WI38 cells after 72 hrs by MTT assay). Conditions: WI-38, 72 h.
Format: cell-based
Method in brief: as §1

| SMILES | IC50 [nM] |
| --- | --- |
| CC(C)NC(=N)c1ccc2[nH]c(-c3ccc(OCc4cn(-c5ccc(I)cc5)nn4)cc3)nc2c1 | 200 |
| Clc1ccc(-n2cc(COc3ccc(-c4nc5ccccc5[nH]4)cc3)nn2)cc1 | 1110 |
| Fc1ccc(-n2cc(COc3ccc(-c4nc5cc(C6=NCCN6)ccc5[nH]4)cc3)nn2)cc1 | 90 |
| CC(C)NC(=N)c1ccc2[nH]c(-c3ccc(OCc4cn(-c5ccc(F)cc5)nn4)cc3)nc2c1 | 660 |
| CC(C)NC(=N)c1ccc2[nH]c(-c3cn(-c4ccc(Cl)cc4)nn3)nc2c1 | 6850 |
| CC(C)NC(=N)c1ccc2[nH]c(-c3ccc(OCc4cn(Cc5ccc(Cl)cc5)nn4)cc3)nc2c1 | 700 |
| Ic1ccc(-n2cc(COc3ccc(-c4nc5cc(C6=NCCN6)ccc5[nH]4)cc3)nn2)cc1 | 220 |

These compounds were tested on HeLa (assay: Antiproliferative activity against human HeLa cells after 72 hrs by MTT assay). Conditions: not given.
Format: functional, cell-based
Method in brief: as §1

| SMILES | IC50 [nM] |
| --- | --- |
| CC(C)NC(=N)c1ccc2[nH]c(-c3ccc(OCc4cn(-c5ccc(I)cc5)nn4)cc3)nc2c1 | 510 |
| Clc1ccc(-n2cc(COc3ccc(-c4nc5ccccc5[nH]4)cc3)nn2)cc1 | > 100000 |
| Fc1ccc(-n2cc(COc3ccc(-c4nc5cc(C6=NCCN6)ccc5[nH]4)cc3)nn2)cc1 | 980 |
| CC(C)NC(=N)c1ccc2[nH]c(-c3ccc(OCc4cn(Cc5ccc(Cl)cc5)nn4)cc3)nc2c1 | > 100000 |

The remaining lines, values ahead:

| IC50 [nM] | SMILES |
| --- | --- |
| 590 | CC(C)NC(=N)c1ccc2[nH]c(-c3ccc(OCc4cn(-c5ccc(F)cc5)nn4)cc3)nc2c1 |
| 850 | CC(C)NC(=N)c1ccc2[nH]c(-c3cn(-c4ccc(Cl)cc4)nn3)nc2c1 |
| 420 | Ic1ccc(-n2cc(COc3ccc(-c4nc5cc(C6=NCCN6)ccc5[nH]4)cc3)nn2)cc1 |
